Laboratory results taken from ChEMBL document CHEMBL5252514, “Conopeptide-Derived κ-Opioid Agonists (Conorphins): Potent, Selective, and Metabolic Stable Dynorphin A Mimetics with Antinociceptive Properties” (J Med Chem, 2016).
pKi: −log10 of the molar value. Where a SMILES comes first, the peptide text is derived from it.

Legend:
[1] = Metabolic stability in Wistar rat plasma assessed as half life by HPLC analysis; type: ADME, cell-free
Procedure, shortened: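 Peptide at 1 mg/mL in sterile PBS pH 7.4 was mixed 1:1 with thawed, centrifuged Wistar rat plasma supernatant and incubated at 37°C in triplicate. Samples at 0, 1, 2, 3, 4, 6 and 24 h were quenched with acetonitrile and then 2% TFA/water, and analysed by HPLC with inline electrospray MS.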

[2] = target: Kappa-type opioid receptor (Homo sapiens, UniProt P41145); experiment: Displacement of [3H]U69593 from human kappa opioid receptor expressed in CHO-K1 cells incubated for 1 hr by 1450 microbeta scintillation counter analysis; type: cell-based
Chain of Kappa-type opioid receptor (P41145 whole entry): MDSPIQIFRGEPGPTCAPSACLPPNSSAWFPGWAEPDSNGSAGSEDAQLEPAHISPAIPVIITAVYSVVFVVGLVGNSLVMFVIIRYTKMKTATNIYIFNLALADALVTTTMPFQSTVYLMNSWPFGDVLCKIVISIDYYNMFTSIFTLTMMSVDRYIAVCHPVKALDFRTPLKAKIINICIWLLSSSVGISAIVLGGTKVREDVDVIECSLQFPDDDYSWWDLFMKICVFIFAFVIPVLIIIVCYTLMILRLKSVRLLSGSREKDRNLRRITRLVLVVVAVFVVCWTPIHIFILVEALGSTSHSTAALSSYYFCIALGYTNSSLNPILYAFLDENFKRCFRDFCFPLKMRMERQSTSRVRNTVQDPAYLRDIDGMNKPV
Procedure, shortened: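 Membranes from transiently KOR-transfected CHO-K1 cells (~2 µg/well) used in SPA with 3H-U69,593 (1 nM). Competitor ranged 1 pM–10 µM in 50 mM Tris-HCl pH 7.4, 5 mM MgCl2, 0.1% BSA. Incubated 1 h at room temperature with shaking. Nonspecific binding defined with 10 µM dynorphin A. Sigmoidal dose-response fit; at least three independent experiments in triplicate.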

| Compound | half-life [1] | pKi [2] |
| --- | --- | --- |
| N=C(N)NCCC[C@@H](NC(=O)[C@@H](CCCNC(=N)N)NC(=O)[C@@H]1CCCN1C(=O)c1ccccc1)C(=O)N[C@@H](CCC(N)=O)C(=O)N[C@H](CN[C@H]1CSSC[C@@H](C(N)=O)NC1=O)CC1CCCCC1 | 16 h | 6.87 |
| CC[C@H](C)[C@H](NC(=O)[C@H](CCC(N)=O)NC(=O)[C@H](CCCNC(=N)N)NC(=O)[C@@H](N)CCCNC(=N)N)C(N)=O (H-RRQI-NH2) | – | 4.64 |
